Results on seven compounds are retold here after ChEMBL document CHEMBL1147731, “Potent 7-hydroxy-1,2,3,4-tetrahydroisoquinoline-3-carboxylic acid-based macrocyclic inhibitors of hepatitis C virus NS3 protease” (J Med Chem, 2006).

One data set addresses NS3 (Hepatitis C virus, UniProt A3EZJ3). Put plainly: Inhibition of HCV NS3 protease. Also on record: species or system Hepacivirus hominis. In short, it runs like this: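 Continuous spectrophotometric assay with NS4A-tethered single-chain NS3 serine protease, following cleavage of chromogenic ester substrates. Inhibition constants (Ki*) were determined. Compounds were tested as a mixture of two P1 diastereomers because pure P1 isomers racemized extensively under the assay conditions.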

Data set [1] in a line: AUC in rat administered sc. It counts as ADME, organism-based. To be noted: plasma.
The nature of data set [2]: Oral bioavailability in rat. As to conditions: in vivo. It counts as ADME, organism-based.
A short description of data set [3]: AUC in rat administered po. To be noted: plasma. It counts as ADME, organism-based.

Molecules are shown by their SMILES. Numbered stars: 1 amine (or outer) side, 2 acyl side, 3 side chain; on linkers, the order of the positions; unused ones are H or OH. Bridge positions count the residues as written; N and C are the ends. Square brackets hold non-standard residues; d marks the D form. Peptide text beside a SMILES is read from it. * marks the point of attachment. Tic(7-O(CH2)6CO) = O=C([C@@H]1Cc2ccc(OCCCCCCC(=O)[*:3])cc2CN1[*:1])[*:2]; X1 = CCCC(N[*:1])C(=O)C(=O)[*:2]; Chg = N[C@H](C(=O)O)C1CCCCC1; Phg = N[C@H](C(=O)O)c1ccccc1; OtBu = CC(C)(C)O*

Chain of NS3 (A3EZJ3 whole entry): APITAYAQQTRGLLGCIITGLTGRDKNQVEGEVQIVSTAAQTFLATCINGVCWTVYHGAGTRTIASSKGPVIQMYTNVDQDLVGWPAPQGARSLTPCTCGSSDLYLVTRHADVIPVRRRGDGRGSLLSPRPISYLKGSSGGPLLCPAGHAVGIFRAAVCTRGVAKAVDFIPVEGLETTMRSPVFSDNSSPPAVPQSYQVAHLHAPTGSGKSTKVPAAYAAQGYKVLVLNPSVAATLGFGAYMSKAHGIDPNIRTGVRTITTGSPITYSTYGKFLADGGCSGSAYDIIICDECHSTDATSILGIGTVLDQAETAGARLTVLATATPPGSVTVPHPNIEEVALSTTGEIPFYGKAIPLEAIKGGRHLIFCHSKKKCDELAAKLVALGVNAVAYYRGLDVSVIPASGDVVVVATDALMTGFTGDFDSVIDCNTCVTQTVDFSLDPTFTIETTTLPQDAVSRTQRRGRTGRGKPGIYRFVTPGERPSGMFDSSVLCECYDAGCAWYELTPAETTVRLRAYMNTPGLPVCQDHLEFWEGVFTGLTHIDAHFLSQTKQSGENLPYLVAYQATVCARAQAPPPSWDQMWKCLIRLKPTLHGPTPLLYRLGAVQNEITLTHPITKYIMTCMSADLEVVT

Regarding `CCCC(NC(=O)[C@@H]1Cc2ccc3cc2CN1C(=O)[C@H](C1CCCCC1)NC(=O)CCCCCCO3)C(=O)C(=O)NCC(=O)NCc1ccccc1` (stereo not given in full), the Ki (commonly a measure of affinity in units of concentration, obtained from inhibition or displacement) on NS3 was determined as 2 µM.
As for `CCCC(NC(=O)[C@@H]1Cc2ccc3cc2CN1C(=O)[C@H](C1CCCCC1)NC(=O)CCCCCCO3)C(=O)C(=O)NCC(=O)OCc1ccccc1` (stereo not given in full), the inhibition constant (Ki) at NS3 amounted to 1.7 µM.
`CCCC(NC(=O)[C@@H]1Cc2ccc3cc2CN1C(=O)[C@H](C1CCCCC1)NC(=O)CCCCCCO3)C(=O)C(N)=O` (stereo not given in full): on NS3, the Ki was determined as 2.1 µM.
Same read-out and setting: the result for `CCCC(NC(=O)[C@@H]1Cc2ccc3cc2CN1C(=O)[C@H](C1CCCCC1)NC(=O)CCCCCCO3)C(=O)C(=O)NCC(=O)O` (stereo not given in full) reads 3 µM.
Take `CCCC(NC(=O)[C@@H]1Cc2ccc3cc2CN1C(=O)[C@H](C1CCCCC1)NC(=O)CCCCCCO3)C(=O)C(=O)NCC(=O)N[C@H](C(=O)N(C)C)c1ccccc1` (stereo not given in full) ([Chg][Tic(7-O(CH2)6CO)][X1]G[Phg]-NMe2; lactam N-2): affinity at NS3 was put at a Ki of 0.021 µM. Further, the results for the AUC in data set [1] and in data set [3] were 5500 nM·h and 270 nM·h, respectively. Moreover, in data set [2], the bioavailability (usually dose-corrected exposure relative to a reference, in per cent) was under 10%.
For the compound `CCCC(NC(=O)[C@@H]1Cc2ccc3cc2CN1C(=O)[C@H](C1CCCCC1)NC(=O)CCCCCCO3)C(=O)C(=O)NCC(=O)N[C@H](C(=O)O)c1ccccc1` (stereo not given in full) ([Chg][Tic(7-O(CH2)6CO)][X1]G[Phg]-OH; lactam N-2), the Ki on NS3 was 0.015 µM.
Compound `CCCC(NC(=O)[C@@H]1Cc2ccc3cc2CN1C(=O)[C@H](C1CCCCC1)NC(=O)CCCCCCO3)C(=O)C(=O)NCC(=O)N[C@H](C(=O)OC(C)(C)C)c1ccccc1` (stereo not given in full) ([Chg][Tic(7-O(CH2)6CO)][X1]G[Phg]-OtBu; lactam N-2) showed a Ki on NS3 of 0.26 µM.
